According to ChEMBL document CHEMBL4373656, “A MedChem toolbox for cereblon-directed PROTACs” (Medchemcomm, 2019):
The source made the active and inactive calls. The rule behind the calls is not given here. *1 amine or outer side, *2 acyl side, *3 side chain or, on linkers, in order; H or OH if unused. Where a SMILES comes first, the peptide text is derived from it. The star is where a group is joined. X1 = O=C1CCC(N2C(=O)c3cccc(NCCCOCCCCOCCCN*)c3C2=O)C(=O)N1; Suc = O=C(CCC(=O)[*:2])[*:1]

Key:
[1] = biological target: T1, Cereblon/Ikaros (Homo sapiens) (UniProt Q96SW2+Q13422); assay: Protac activity at CRBN/ IKZF1 in human MM1S cells assessed as Bax protein expression at 0.1 to 10 uM after 16 hrs by Western blot analysis relative to tubulin; type: cell-based
[2] = biological target: T1, Cereblon/Ikaros (Homo sapiens); assay: Protac activity at CRBN/ IKZF1 in human MM1S cells assessed as IKZF1 degradation by measuring IKZF1/tubulin ratio at 0.1 uM after 16 hrs by Western blot analysis relative to tubulin; type: cell-based; set-up: unit not given here
In short: (§1)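 MM1S multiple myeloma cells were exposed to each compound for 16 h at the indicated concentrations, including 100 nM and 1 μM. Lysates were analysed by western blot for CRBN and for the neo-substrate IKZF1.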

[3] = biological target: T1, Cereblon/Ikaros (Homo sapiens); assay: Protac activity at CRBN/ IKZF1 in human MM1S cells assessed as CRBN degradation at 100 nM to 1 uM after 16 hrs by Western blot analysis; type: cell-based; in short: as §1
MM1.S = assay: Antiproliferative activity against human MM1S cells at 1 nM to 10 uM after 4 hrs by CellTiter-Glo assay; type: functional, cell-based
[4] = biological target: T1, Cereblon/Ikaros (Homo sapiens); assay: Protac activity at CRBN/ IKZF1 in human MM1S cells assessed as reduction in IKZF1 degradation at 0.001 to 0.01 uM after 16 hrs by Western blot analysis; type: cell-based

In the case of CSCC[C@H](NC(=O)[C@@H]1CCCN1C(=O)[C@@H](NC(=O)CCC(=O)NCCCOCCCCOCCCNc1cccc2c1C(=O)N(C1CCC(=O)NC1=O)C2=O)C(C)C)C(=O)N[C@@H](CC(C)C)C(=O)N[C@@H](CCCCN)C(=O)O (stereo not given in full) ({X1-Suc}-VPMLK-OH), the Activity [1] is reported as “inactive”.

With O=C(CC12CC3CC(CC(C3)C1)C2)NCCOCCOCCOCCNc1cccc2c1C(=O)N(C1CCC(=O)NC1=O)C2=O (stereo not given) the Ratio [2] was 16 and the Activity [3] was “inactive”.

Molecule Cc1ncsc1-c1ccc(CNC(=O)[C@@H]2C[C@@H](O)CN2C(=O)[C@@H](NC(=O)CCCCOCCCCCOCCCCCCNc2cccc3c2C(=O)N(C2CCC(=O)NC2=O)C3=O)C(C)(C)C)cc1 (stereo not given in full) has a Ratio [2] of 99.

For O=C(CC12CC3CC(CC(C3)C1)C2)NCCCOCCOCCOCCCNc1cccc2c1C(=O)N(C1CCC(=O)NC1=O)C2=O (stereo not given), the Ratio [2] was 24 and the Activity [3] was “inactive”.

In the case of O=C(CC12CC3CC(CC(C3)C1)C2)NCCCOCCCCOCCCNc1cccc2c1C(=O)N(C1CCC(=O)NC1=O)C2=O (stereo not given), the Ratio [2] is reported as 30 and the Activity [3] is reported as “inactive”.

With O=C(CC12CC3CC(CC(C3)C1)C2)NCCOCCOCCNc1cccc2c1C(=O)N(C1CCC(=O)NC1=O)C2=O (stereo not given) the Ratio [2] was 7.1, the Activity (MM1.S) was “Active” and the Activity [4] was “Active”. For the same molecule, the Activity [3] was “inactive”.

In the case of O=C(CC12CC3CC(CC(C3)C1)C2)NCCCOCCOCCCNc1cccc2c1C(=O)N(C1CCC(=O)NC1=O)C2=O (stereo not given), the Ratio [2] is reported as 15 and the Activity [3] is reported as “inactive”.

O=C1CCC(N2C(=O)c3cccc(NCCOCCOCCNc4cccc5c4C(=O)N(C4CCC(=O)NC4=O)C5=O)c3C2=O)C(=O)N1 (stereo not given) showed a Ratio [2] of 79.
